Source: ChEMBL document CHEMBL3865819, “Myrsinane, Premyrsinane, and Cyclomyrsinane Diterpenes from Euphorbia falcata as Potassium Ion Channel Inhibitors with Selective G Protein-Activated Inwardly Rectifying Ion Channel (GIRK) Blocking Effects” (J Nat Prod, 2016)

Key:
Format in all cases: cell-based
[1] = target: T1, Kir3.1/Kir3.4 (Homo sapiens) (UniProt P48549+P48544); experiment: Inhibition of GTPgammaS-induced activation of GIRK1/4 (unknown origin) expressed in HEK293 cells assessed as decrease in channel current at 1 uM after 2 mins at -40 mV holding potential by automated patch-clamp electrophysiology assay
Outline: (§1)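 Whole-cell automated planar patch clamp on HEK-293 cells stably expressing GIRK1/4 (Kir3.1/3.4). Internal solution carries 0.9 mM GTPγS to activate channels; bath switched from 4 mM K+ to high-K+ (25 mM KCl) external, pH 7.4. Step to 60 mV, ramp to −140 mV, 100 ms at −140 mV, ~0.1 Hz; inward current read at −140 mV. After 3 min control, 1 then 10 μM for ~2 min each; K+-free solution baseline; two to three cells.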

[2] = target: T1, Kir3.1/Kir3.4 (Homo sapiens); experiment: Inhibition of GTPgammaS-induced activation of GIRK1/4 (unknown origin) expressed in HEK293 cells assessed as decrease in channel current at 10 uM after 2 mins at -40 mV holding potential by automated patch-clamp electrophysiology assay; outline: as §1
hERG (KCNH2) [3] = target: T2, hERG (KCNH2) (Homo sapiens, UniProt Q12809); experiment: Inhibition of human ERG expressed in HEK293 cells assessed as decrease in channel current at 3 uM after 3 mins at -80 mV holding potential by automated patch-clamp electrophysiology assay; conditions: HEK293 cells that express hERG
T2 sequence (Q12809 whole entry): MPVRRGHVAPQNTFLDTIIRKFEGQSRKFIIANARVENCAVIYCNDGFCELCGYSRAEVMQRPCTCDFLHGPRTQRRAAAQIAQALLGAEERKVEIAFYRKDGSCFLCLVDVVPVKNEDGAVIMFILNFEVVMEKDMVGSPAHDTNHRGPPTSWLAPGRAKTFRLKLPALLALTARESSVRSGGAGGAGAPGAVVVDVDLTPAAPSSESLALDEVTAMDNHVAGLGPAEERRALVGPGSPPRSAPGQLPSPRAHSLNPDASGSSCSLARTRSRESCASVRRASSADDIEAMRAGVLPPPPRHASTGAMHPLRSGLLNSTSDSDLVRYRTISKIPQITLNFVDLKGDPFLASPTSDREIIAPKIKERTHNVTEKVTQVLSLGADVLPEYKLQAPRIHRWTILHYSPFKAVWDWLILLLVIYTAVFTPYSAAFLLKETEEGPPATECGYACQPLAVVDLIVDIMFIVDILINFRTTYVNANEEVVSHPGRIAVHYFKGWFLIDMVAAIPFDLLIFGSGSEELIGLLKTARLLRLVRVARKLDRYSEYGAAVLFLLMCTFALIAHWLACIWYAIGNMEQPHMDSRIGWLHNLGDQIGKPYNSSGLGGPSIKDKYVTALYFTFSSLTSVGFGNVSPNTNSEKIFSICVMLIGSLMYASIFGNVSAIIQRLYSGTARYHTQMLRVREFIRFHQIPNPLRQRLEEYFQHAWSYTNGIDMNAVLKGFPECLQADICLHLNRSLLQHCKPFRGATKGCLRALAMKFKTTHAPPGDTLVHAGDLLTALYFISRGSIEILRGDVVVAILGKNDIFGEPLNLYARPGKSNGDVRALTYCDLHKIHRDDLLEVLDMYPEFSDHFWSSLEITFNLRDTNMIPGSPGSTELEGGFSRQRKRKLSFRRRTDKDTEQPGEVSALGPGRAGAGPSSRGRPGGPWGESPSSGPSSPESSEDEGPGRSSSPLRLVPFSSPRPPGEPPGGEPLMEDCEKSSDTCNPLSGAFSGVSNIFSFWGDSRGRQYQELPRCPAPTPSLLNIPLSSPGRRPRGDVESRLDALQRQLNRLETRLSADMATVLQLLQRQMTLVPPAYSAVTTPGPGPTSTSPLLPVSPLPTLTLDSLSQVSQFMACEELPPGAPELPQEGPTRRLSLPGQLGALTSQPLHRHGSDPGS
Outline: (§2)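 HEK-293 cells stably transfected with hERG (Kv11.1), whole-cell automated planar patch clamp. External solution 4 mM KCl, pH 7.4; internal KCl/KF/EGTA, pH 7.2. Protocol: 100 ms −40 mV reference step, 3 s at 20 mV, then 1 s at −40 mV for the outward tail current. After control, 3, 10, 30 μM cumulative, ~3 min each; amitriptyline 10 μM reference, then wash-out; two or three cells; DMSO ≤0.3% final.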

hERG (KCNH2) [4] = target: T2, hERG (KCNH2); experiment: Inhibition of human ERG expressed in HEK293 cells assessed as decrease in channel current at 10 uM after 3 mins at -80 mV holding potential by automated patch-clamp electrophysiology assay; conditions: HEK293 cells that express hERG; outline: as §2
hERG (KCNH2) [5] = target: T2, hERG (KCNH2); experiment: Inhibition of human ERG expressed in HEK293 cells assessed as decrease in channel current at 30 uM after 3 mins at -80 mV holding potential by automated patch-clamp electrophysiology assay; conditions: HEK293 cells that express hERG; outline: as §2
Kir3.1/Kir3.4 = target: T3, Kir3.1/Kir3.4 (Homo sapiens, UniProt P48544+P48549); experiment: Inhibition of GTPgammaS-induced activation of GIRK1/4 (unknown origin) expressed in HEK293 cells assessed as decrease in channel current after 2 mins at -40 mV holding potential by automated patch-clamp electrophysiology assay
T3 sequence (P48549 whole entry): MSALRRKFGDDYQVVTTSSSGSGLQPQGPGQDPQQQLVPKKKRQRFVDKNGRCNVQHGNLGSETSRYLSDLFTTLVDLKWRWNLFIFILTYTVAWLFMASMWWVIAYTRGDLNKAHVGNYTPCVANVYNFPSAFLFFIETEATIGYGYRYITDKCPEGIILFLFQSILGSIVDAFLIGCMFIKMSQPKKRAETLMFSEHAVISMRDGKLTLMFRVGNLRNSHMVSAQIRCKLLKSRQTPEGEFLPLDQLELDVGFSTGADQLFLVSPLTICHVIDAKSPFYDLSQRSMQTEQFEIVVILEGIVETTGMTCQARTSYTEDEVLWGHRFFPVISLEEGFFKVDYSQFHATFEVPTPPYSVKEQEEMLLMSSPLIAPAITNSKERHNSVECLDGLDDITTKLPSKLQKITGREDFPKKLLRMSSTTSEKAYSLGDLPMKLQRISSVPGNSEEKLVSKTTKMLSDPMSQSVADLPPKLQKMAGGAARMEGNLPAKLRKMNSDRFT
T3 sequence (P48544 whole entry): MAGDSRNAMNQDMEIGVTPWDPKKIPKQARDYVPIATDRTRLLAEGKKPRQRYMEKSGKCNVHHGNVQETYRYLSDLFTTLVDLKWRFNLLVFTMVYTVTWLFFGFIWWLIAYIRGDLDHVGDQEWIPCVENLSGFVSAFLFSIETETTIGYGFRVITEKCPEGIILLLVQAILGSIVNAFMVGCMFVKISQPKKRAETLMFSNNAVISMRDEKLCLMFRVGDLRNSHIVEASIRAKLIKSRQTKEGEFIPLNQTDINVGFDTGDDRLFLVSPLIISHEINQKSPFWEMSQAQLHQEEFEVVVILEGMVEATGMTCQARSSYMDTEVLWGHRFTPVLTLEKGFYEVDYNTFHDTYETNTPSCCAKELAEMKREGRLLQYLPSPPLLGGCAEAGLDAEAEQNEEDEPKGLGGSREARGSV
Outline: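 HEK-293 cells stably expressing Kir3.1/3.4, grown in MEM with 10% FBS and zeocin, trypsinised and resuspended serum-free. Whole-cell automated planar patch clamp. Internal solution contained 0.9 mM GTPγS. Recordings began in normal external solution (4 mM K+), then switched to high-K+ external solution (25 mM KCl, pH 7.4). Each cycle: step to 60 mV for 100 ms, 500 ms ramp to −140 mV, hold at −140 mV for 100 ms, about 0.1 Hz. Inward current taken from the −140 mV segment. After a 3 min control period, compound was added in rising concentrations, about 2 min each: 1 and 10 μM for screening on 2–3 cells, or 1, 3, 10 and 30 μM on at least 5 cells for IC50. Final DMSO was 0.3% or less. Current in K+-free solution served as baseline. 1 μM propafenone was the reference.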

| Structure (SMILES) | inhibition [1] | inhibition [2] | inhibition at 0.05 h, 3 µM (hERG (KCNH2) [3]) | inhibition at 0.05 h, 10 µM (hERG (KCNH2) [4]) | inhibition at 0.05 h, 30 µM (hERG (KCNH2) [5]) | IC50 (Kir3.1/Kir3.4) |
| --- | --- | --- | --- | --- | --- | --- |
| CCC(C)C(=O)O[C@H]1C(=O)[C@@]23CO[C@@](C)([C@H](OC(C)=O)[C@@]4(OC(C)=O)C[C@H](C)[C@H](OC(=O)c5cccnc5)[C@@H]4[C@H]2OC(C)=O)[C@@H]3[C@@H]2[C@H]1C[C@]2(C)OC(C)=O (stereo not given in full) | 31% | 72% | 4% | 14% | 25% | 4.9 µM |
| CCC(=O)O[C@@H]1[C@@H]2[C@@H](OC(C)=O)[C@@]34CO[C@@](C)([C@H](OC(C)=O)[C@@]2(OC(C)=O)C[C@@H]1C)[C@@H]3[C@@H](C(C)(C)OC(C)=O)C=CC4=O | 24% | 62% | 5% | 13% | 18% | 6.7 µM |
| CC(=O)O[C@@H]1[C@H]2[C@@H](OC(=O)c3ccccc3)[C@@H](C)C[C@]2(OC(C)=O)[C@@H](OC(C)=O)[C@]2(C)OC[C@]13C(=O)C=C[C@H](C(C)(C)OC(C)=O)[C@@H]23 | 43% | 83% | 9% | 20% | 39% | 2.5 µM |
| CC(=O)O[C@@H]1[C@H]2[C@@H](OC(=O)C(C)C)[C@@H](C)C[C@]2(OC(C)=O)[C@@H](OC(C)=O)[C@]2(C)OC[C@]13C(=O)[C@H](OC(C)=O)[C@@H]1C[C@](C)(OC(C)=O)[C@@H]1[C@@H]23 | 28% | 61% | 8% | 16% | 23% | 9.7 µM |
| CC(=O)O[C@@H]1[C@H]2[C@@H](OC(=O)C(C)C)[C@@H](C)C[C@]2(OC(C)=O)[C@@H](OC(C)=O)[C@]2(C)OC[C@]13C(=O)C=C[C@H](C(C)(C)OC(C)=O)[C@@H]23 [EUPHORBIAPROLIFERIN C] | 34% | 69% | 0% | 4% | 16% | 4.7 µM |
